Test results: ChEMBL document CHEMBL4043295, “Marbostat-100 Defines a New Class of Potent and Selective Antiinflammatory and Antirheumatic Histone Deacetylase 6 Inhibitors” (J Med Chem, 2018)
Activity calls are given as the source filed them. The rule behind the calls is not given here.

Tests used:
[1] = tested on: Mus musculus; experiment: Toxicity in DBA/1J mouse collagen-induced arthritis model assessed as effect on hemoglobin concentration at 30 mg/kg, ip administered every morning for 12 to 14 days measured post last dose relative to vehicle-treated control; format: organism-based; settings: in vivo
[2] = tested on: Mus musculus; experiment: Toxicity in DBA/1J mouse collagen-induced arthritis model assessed as effect on red blood cell count at 30 mg/kg, ip administered every morning for 12 to 14 days measured post last dose relative to vehicle-treated control; format: organism-based; settings: in vivo
[3] = target: T1, Polyamine deacetylase HDAC10 (Homo sapiens, UniProt Q969S8); experiment: Inhibition of recombinant human HDAC10 expressed in baculovirus-infected insect cells using fluorogenic peptide RHKKAc as substrate by fluorimeter
T1 sequence (Q969S8 whole entry): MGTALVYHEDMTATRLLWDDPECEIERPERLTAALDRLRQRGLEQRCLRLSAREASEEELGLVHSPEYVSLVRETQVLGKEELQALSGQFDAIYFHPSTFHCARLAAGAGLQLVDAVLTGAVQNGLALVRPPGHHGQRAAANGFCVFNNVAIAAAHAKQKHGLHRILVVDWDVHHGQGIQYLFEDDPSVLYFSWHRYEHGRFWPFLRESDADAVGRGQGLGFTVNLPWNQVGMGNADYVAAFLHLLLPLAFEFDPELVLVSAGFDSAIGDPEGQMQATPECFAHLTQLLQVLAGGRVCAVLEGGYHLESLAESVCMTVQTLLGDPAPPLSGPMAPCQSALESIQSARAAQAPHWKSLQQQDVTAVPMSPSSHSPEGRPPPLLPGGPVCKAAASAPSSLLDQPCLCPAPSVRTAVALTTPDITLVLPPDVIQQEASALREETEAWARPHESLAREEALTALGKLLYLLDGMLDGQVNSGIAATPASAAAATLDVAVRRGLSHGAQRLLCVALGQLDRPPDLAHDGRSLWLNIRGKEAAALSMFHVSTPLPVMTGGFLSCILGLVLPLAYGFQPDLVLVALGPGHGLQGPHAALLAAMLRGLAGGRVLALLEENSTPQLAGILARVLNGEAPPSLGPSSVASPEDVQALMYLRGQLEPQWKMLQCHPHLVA

[4] = tested on: Mus musculus; experiment: Antiarthritic activity in DBA/1J mouse collagen-induced arthritis model assessed as reduction in paw thickness at 30 mg/kg, ip administered every morning for 1 week measured during compound dosing; format: functional, organism-based
Outline: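 Collagen type II-induced arthritis in mice, treated at 30 mg/kg versus vehicle. Clinical arthritis score and paw swelling were followed over time from the start of treatment until the end of the experiment.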

In the case of `CN1C(=O)C2CN(Cc3c2c2ccccc2n3Cc2ccc(C(=O)NO)cc2)C1=O` (centres undefined), the Activity [1] is reported as “Non-Toxic”, the Activity [2] is reported as “Non-Toxic” and the Ki [3] is reported as 0.452 µM. The Activity [4] was “Active”.
